System: MS2 coat protein
Assay: apparent Kd, MS2 coat protein; higher = weaker binding; RNA-MaP array; FMN 200 µM where present
Outline: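 Designs on Illumina sequencing-chip clusters, transcribed by stalled E. coli RNA polymerase, were exposed to SNAP-549-labelled MS2 coat protein in doubling steps from 0.7 or 1.5 nM up to 3 µM, without and then with constant ligand. The buffer held 100 mM Tris-HCl pH 7.5, 80 mM KCl, 4 mM MgCl2, BSA, DTT, yeast tRNA and Tween-20. Apparent Kd values are medians of filtered per-cluster binding-curve fits to green signal normalised to red-channel RNA signal and control-cluster median Fmax.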

[1] = designed as: OFF switch for flavin mononucleotide, no ligand
[2] = ligand present: flavin mononucleotide, designed as: OFF switch for flavin mononucleotide
[3] = designed as: ON switch for flavin mononucleotide, no ligand
[4] = ligand present: flavin mononucleotide, designed as: ON switch for flavin mononucleotide

Sequence: AACAGACGUGCUCUGAGUCCACAUGAGGAUCACCCAUGUGAGAGAAGGACCCUCGAGAGAGUUGGGUAGGAUAUCUCCGAUGGG
- apparent Kd [1]: 0.027 µM
- apparent Kd [2]: 0.0805 µM

Sequence: UCAGUUCUGCAAGGAUAUCGUCCUAGUUUGGUACGAGAAGGUGCUUUUGUUUUUUCCUUGUGUUGACAUGAGGAUCACCCAUGU
- apparent Kd [1]: 0.0358 µM
- apparent Kd [2]: 0.0465 µM

Sequence: CCAUAUAGGUAGGAUAUCGAUUUUAAUUAAUAUCGAGAAGGGUCAACAUGAGGAUCACCCAUGUCAGCAUGUAC
- apparent Kd [1]: 0.0804 µM
- apparent Kd [2]: 0.0755 µM

Sequence: GUAGUGCUCAUAGGAUAUCGGGAGCAACGUAGACAGGUUGCACAUGAGGAUCACCCAUGUAAAGUCGAGAAGGGUGAUCACGCC
- apparent Kd [3]: 0.599 µM
- apparent Kd [4]: 0.177 µM

Sequence: AAUAACAGAGGAUAUACUGUUUUAUGUGUUUGUUGUUUUAAACAUGAGGAUCACCCAUGUAGAAGGCUGAGUAA
- apparent Kd [1]: 0.0232 µM
- apparent Kd [2]: 0.0237 µM

Sequence: ACCUUACAUGAGGAUCACCCAUGUUAGGAUAUCUCGCUUUCGCUGUCACAGCGCAAGCAGAGAAGGGACACGGG
- apparent Kd [1]: 0.0339 µM
- apparent Kd [2]: 0.0645 µM

Sequence: AUGGUGGUAGGAUAUACAACUACUUGAUCGCGUUUCAUGGAACAUGAGGAUCACCCAUGUAGAAGGGCCCGAGG
- apparent Kd [1]: 0.794 µM
- apparent Kd [2]: 0.552 µM

Sequence: CCUCGACAUGAGGAUCACCCAUGUCAGGAUAUUGUGUCUCGGGUUUUUUACCGAAAGGCGAGAAGGGAUGUGUG
- apparent Kd [1]: 0.0161 µM
- apparent Kd [2]: 0.021 µM

Sequence: GUCGAGUGAGGAUAUGGUGAGUAGUGCCAGAGCGCUGCUCACCAGAAGGCACAUGAGGAUCACCCAUGUAUAGC
- apparent Kd [1]: 0.0168 µM
- apparent Kd [2]: 0.0299 µM

Sequence: GGAAACUACGAGAAGGACAUGUGGUCCUUCAGUUACAUGAGGAUCACCCAUGUAGGAUAUCGUAGUUUCAGGAUCGUGAGAUCA
- apparent Kd [1]: 0.0332 µM
- apparent Kd [2]: 0.0107 µM

Sequence: AUCUAGUCAGGAUAUACGAACCGAUGAAUCGGACGGAACGAACAUGAGGAUCACCCAUGUAGAAGGGACACUCA
- apparent Kd [1]: 0.162 µM
- apparent Kd [2]: 0.163 µM

Sequence: UGUUGUAUUACAGGAUAUCUAUUAGUUUUAAUUAGAGAAGGGUAUUCACAUGAGGAUCACCCAUGUAUAUACGAGGAAGUUGUG
- apparent Kd [3]: 0.0391 µM
- apparent Kd [4]: 0.0422 µM

Sequence: AGUCAUACAGGAUAUACAUGAGGAUCACCCAUGUUUAUCCUAAAAUAAAGAUCCUCAUGUAGAAGGGUAUGACA
- apparent Kd [1]: 0.0128 µM
- apparent Kd [2]: 0.0126 µM

Sequence: GCGUAUUACGCAGGAUAUCCUUAUAUACAUGAGGAUCACCCAUGUUUUUUCGGAGAAGGGCGUAUGGGAUUUAAGAAUCAACAA
- apparent Kd [3]: 0.0112 µM
- apparent Kd [4]: 0.00431 µM

Sequence: AUCCGACAUGAGGAUCACCCAUGUCAGGAUAUGGACUGACACCGAAAGAGUGGAGGAACCAGAAGGGACUGGGC
- apparent Kd [1]: 0.0277 µM
- apparent Kd [2]: 0.0465 µM

Sequence: AAAAAAAAAACUCAGGAUAUAGAUUGUAGAACAUGAGGAUCACCCAUGUAGUGAAAGAAGAGAGACUAGAAGGGAGUAAAAAAAAA
- apparent Kd [3]: 0.0857 µM
- apparent Kd [4]: 0.0747 µM

Sequence: CGGCACCAAGGAUAUACAUGAGGAUCACCCAUGUUUUUUGGGCCCUAAAGAUCUACGUGUAGAAGGUGGGUCGA
- apparent Kd [1]: 0.0588 µM
- apparent Kd [2]: 0.0596 µM

Sequence: CGUCUAUGCAAGAAGGCAUGAAACAUGAGGAUCACCCAUGUCAAAGACAUGAGGAUAUUGCAUAGACGAAAAGUGCGAAAGCAC
- apparent Kd [4]: 0.00332 µM

Sequence: ACUAAACGAGGAUAUACUGACAGGCCUCAAACAUACAUCAAACAUGAGGAUCACCCAUGUAGAAGGCGUAAACU
- apparent Kd [1]: 0.0345 µM
- apparent Kd [2]: 0.0251 µM

Sequence: AGCUACGUUUCGUAGCAGCUAGGUGAGGAUAUUCAAUUUUUCACAUGAGGAUCACCCAUGUAUGUGAAGAAGGCGCCUAGAAAG
- apparent Kd [3]: 0.0133 µM
- apparent Kd [4]: 0.00477 µM

Sequence: UGUGUCCGUAGAGGAUAUCCGGGCGUUCGGCUAGGAGAAGGCUGCGACACAUGAGGAUCACCCAUGUAGGUUGUGUCUCUCUAC
- apparent Kd [1]: 0.0516 µM
- apparent Kd [2]: 0.275 µM

Sequence: AUGCUUUAUGUAGGAUAUUCAAACGGUAAGAAUGGAGAAGGACAUGAGGAUCACCCAUGUAAAAUAUUAUUAGAUAUCAUACAU
- apparent Kd [1]: 0.0221 µM
- apparent Kd [2]: 0.0194 µM

Sequence: GGACUGGACUAGAAGGGUGAUGCGCUCGCAGACACAGGAUAUAGUCACAUGAGGAUCACCCAUGUCGGUCCAUGUAAAGAAACU
- apparent Kd [3]: 0.0203 µM
- apparent Kd [4]: 0.0148 µM

From the EternaBench riboswitch data
